Structures are written as SMILES. Substitutions are numbered along the chain they refer to.

Holding throughout (experiment): spectral perturbation titration
What all share (type): binding

Experiment [1] concerns the target T1, nitrate reductase (NarB) (Synechococcus elongatus, UniProt P39458, R160Q).
T1 sequence (P39458 15-729 R160Q): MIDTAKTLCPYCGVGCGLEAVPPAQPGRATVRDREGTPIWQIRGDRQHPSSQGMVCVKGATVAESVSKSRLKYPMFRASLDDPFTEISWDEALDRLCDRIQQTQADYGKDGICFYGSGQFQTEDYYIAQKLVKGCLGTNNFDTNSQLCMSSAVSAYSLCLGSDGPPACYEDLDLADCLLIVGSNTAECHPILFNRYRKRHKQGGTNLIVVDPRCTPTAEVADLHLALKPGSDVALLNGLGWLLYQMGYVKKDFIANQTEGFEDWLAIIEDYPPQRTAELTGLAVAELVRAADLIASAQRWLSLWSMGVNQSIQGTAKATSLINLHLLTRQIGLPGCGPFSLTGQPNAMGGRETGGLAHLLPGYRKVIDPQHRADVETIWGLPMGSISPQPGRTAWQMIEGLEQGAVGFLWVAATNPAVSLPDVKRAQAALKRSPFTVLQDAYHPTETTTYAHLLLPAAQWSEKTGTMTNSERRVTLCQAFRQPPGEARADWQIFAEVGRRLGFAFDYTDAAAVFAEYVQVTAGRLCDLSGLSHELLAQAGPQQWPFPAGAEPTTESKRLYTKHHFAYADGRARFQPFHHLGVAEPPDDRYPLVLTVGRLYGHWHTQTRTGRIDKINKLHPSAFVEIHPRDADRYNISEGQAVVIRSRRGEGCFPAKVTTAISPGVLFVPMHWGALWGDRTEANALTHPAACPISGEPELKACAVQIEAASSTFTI
The procedure, abridged: (§1)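 Single-residue NarB variants were made by site-directed mutagenesis and expressed and purified as for wild type (His6, Co affinity, DEAE, gel filtration). Complex formation with ferredoxin or nitrate was followed by difference absorbance at variant-specific wavelength pairs chosen for signal:noise. The change at saturating nitrate was taken as 100% complex. Kd came from fitting perturbation magnitude against ligand concentration to a single binding isotherm.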

In experiment [2] the target is T2, nitrate reductase (NarB) (Synechococcus elongatus, UniProt P39458, K144Q).
T2 sequence (P39458 15-729 K144Q): T1 sequence (P39458 15-729 R160Q) with K130Q, Q146R
The procedure, abridged:
as §1

The target of experiment [3] is T3, nitrate reductase (NarB) (Synechococcus elongatus, UniProt P39458, R84Q).
T3 sequence (P39458 15-729 R84Q): T1 sequence (P39458 15-729 R160Q) with R70Q, Q146R
The procedure, abridged: as §1

Take `O=[N+]([O-])O` [nitrate]: the Kd on nitrate reductase (NarB) [1] stood at 1.5 ± 0.4 µM; on nitrate reductase (NarB) [2], 19 ± 6.8 µM; on nitrate reductase (NarB) [3] it was 5.5 ± 2.2 µM.

Broadly, the Kd is the free concentration of one partner at which half of the binding sites on the other are occupied at equilibrium, for simple one-to-one binding. A high value points to a looser complex.
